Compound activity deposited in PubChem by The Scripps Research Institute Molecular Screening Center.
RORa inhibitor: inhibitors of orphan receptor RORA, primary screen, cell-based, luminescence; Nuclear receptor ROR-alpha (Homo sapiens), P35398; CHO-K1 Gal4-RORA LBD luciferase reporter; inhibition, % at 10 µM; actives 0.43% (n = 65,000);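 active = inhibition above the mean of all tested compounds plus 3 SD, cut at about 52% in these data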
Target sequence (P35398 whole entry, looked up, the tested form may be a part): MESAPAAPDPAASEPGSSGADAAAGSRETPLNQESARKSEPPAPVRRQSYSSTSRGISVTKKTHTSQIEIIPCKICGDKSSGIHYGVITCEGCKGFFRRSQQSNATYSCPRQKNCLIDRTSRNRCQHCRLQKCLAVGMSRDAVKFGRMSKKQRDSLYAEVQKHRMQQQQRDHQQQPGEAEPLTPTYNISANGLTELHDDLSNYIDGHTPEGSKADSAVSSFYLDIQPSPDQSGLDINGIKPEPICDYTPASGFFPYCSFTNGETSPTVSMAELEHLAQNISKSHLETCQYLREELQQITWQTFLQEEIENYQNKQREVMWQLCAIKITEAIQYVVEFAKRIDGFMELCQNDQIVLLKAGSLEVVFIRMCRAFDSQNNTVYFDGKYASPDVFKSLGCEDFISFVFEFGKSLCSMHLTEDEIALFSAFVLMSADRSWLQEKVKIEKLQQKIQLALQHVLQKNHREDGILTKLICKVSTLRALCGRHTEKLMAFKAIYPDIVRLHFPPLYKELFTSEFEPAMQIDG
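Test system: CHO-K1 cells with Gal4-hRORA LBD fusion and pG5-luc reporter | Timing: 20 h compound treatment, 37 °C | Detection: Luminescence from basal luciferase reporter expression | Read-out basis: % inhibition of basal luciferase versus +RORA/-RORA DMSO controls | Repeats: One measurement per compound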
Numbers stand for hits; n = inactive. Many of the other results were omitted from the sample, so hits are more common in it than they were.

SMILES | RORa inhibitor
O=C(/C=C/Nc1ccc(F)c(Cl)c1)c1ccco1 | n
O=C(c1ccco1)N1CCN(c2ccc(Cl)cc2)CC1 | n
OC1CCCCC1Sc1nc2ccccc2s1 (stereo not given) | n
COc1ccc(/C=N\n2nnc3ccccc32)cc1 | 74
COc1ccc(Nc2nc(C)c3ccccc3n2)cc1 | n
COc1cccc(C=NCCNC(=O)c2nonc2N)c1O | n
CSc1ccc(S(=O)(=O)NC2CCCCCC2)cc1 | n
COCCCN(C(C)=O)c1nc(-c2ccccc2)cs1 | n
CCOC(=O)c1cnn2c(C)cc(-c3ccccc3)nc12 | n
Cc1c(C(=O)O)oc2c1C(O)CCC2 (stereo not given) | n
COc1ccc(S(=O)(=O)CCC(=O)NC2CCCCC2)cc1 | n
O=C(Sc1nnc(-c2ccccc2)o1)N1c2ccccc2Sc2ccccc21 | n
CC(C)NCC(O)Cn1c2c(c3ccccc31)CCc1c-2cnn1-c1ccccc1 (stereo not given) | 68
Cc1ccc2nc(Nc3ccc4[nH]c(=O)[nH]c4c3)c(-n3nc(C)cc3C)nc2c1 | n
CC1CCc2c(sc(NC(=O)c3noc4c3CCCC4)c2C(N)=O)C1 (stereo not given) | n
CC1=C(C(=O)N(C)Cc2ccccc2)C2(CCC(C)CC2)OC1=O (stereo not given) | n
CCOc1ccccc1C(=O)Nc1ccc(-c2nnc(-c3ccc(C)cc3)o2)cc1 | n
Cc1nc2sc(C(c3ccco3)N3CCN(c4cccc(Cl)c4)CC3)c(O)n2n1 (stereo not given) | n
COCCOC(=O)c1[nH]c2c(c1C)C(=O)C(C(=O)OC)C(C)C2 (stereo not given) | n
CSc1nc(N(CCO)CCO)c2sc3nc(-c4ccco4)c4c(c3c2n1)CCC4 | n
CC(=O)c1ccc(NC(=O)c2ccc(S(=O)(=O)N3CCCC3)cc2)cc1 | n
Cc1ccc(C(=O)n2cnnc2N)cc1C | n
Cc1cc(C)nc(SC2=CS(=O)(=O)c3ccccc32)n1 | 65
CS(=O)(=O)c1nc(-c2cccs2)cc(C(F)(F)F)n1 | 78
CCCCNc1ncnc2c1cnn2-c1ccc(Cl)cc1 | n
SMILES | RORa inhibitor
CCOC(=O)C1=C(N)N(c2ccc(N3CCCCC3)cc2)C(=O)C1 | n
Cc1ccc(NC(=O)C2CCCN(S(=O)(=O)c3cnc[nH]3)C2)cc1C (stereo not given) | n
CCOC(=O)c1c(-c2cccs2)csc1NC(=O)CN1CC(C)OC(C)C1 (stereo not given) | n
COc1cccc(-c2noc(-c3cccs3)n2)c1 | n
Cc1cccc(Nc2ncc3c(n2)CC(C)CC3=O)c1 (stereo not given) | n
Clc1ccc(OCc2nn3c(-c4ccco4)nnc3s2)c(Cl)c1 | n
COC(=O)CCP(=O)(O)Cc1ccccc1CP(=O)(O)CCC(=O)OC | n
COc1ccc(Cc2nc(-c3cccs3)no2)cc1OC | n
Cc1cc(NC(=O)CCCOc2ccc(Cl)cc2Cl)no1 | n
O=C(COc1ccccc1)Nc1nc2ccccc2[nH]1 | n
CC1=Nn2c(nc(-c3ccccc3)c2-c2ccccc2)N(CC(N)=O)C(=O)C1 | n
NC(=O)C1CCN(C(=O)CSCc2ccccc2Cl)CC1 | n
C=CCNc1ncnc2c1cnn2-c1cccc(C)c1 | n
N#Cc1c(N2C(=O)C3C4C=CC(C4)C3C2=O)sc2c1CCC2 (stereo not given) | n
Fc1cccc(Cl)c1Cn1nnc(-c2ccc3c(c2)OCO3)n1 | n
CC(=O)c1ccc(N2CCN(C(=O)c3ccc(OCc4c(C)noc4C)cc3)CC2)cc1 | n
Cc1cccc2cc3c(nc12)SC(=NCC1CCCO1)N(Cc1ccco1)C3 (stereo not given) | 55
CCOC(=O)C1CCCN(c2c(NCCCN3CCCC(C)C3)c(=O)c2=O)C1 (stereo not given) | n
CCCC(=O)Nc1nc(-c2ccc3c(c2)OCCO3)cs1 | n
COc1ccc(-n2ncc3c(N4CCCCC4)ncnc32)cc1 | 87
Cc1cc(NC(=O)COc2cccc3cccnc23)no1 | n
O=C(CN1CCCCC1)Nc1cccc(Cl)c1Cl | n
CN(C)CCN1C(=O)C(=O)/C(=C(/O)c2ccc(F)cc2)C1c1ccccc1 (stereo not given) | n
Cn1c(NCc2ccccc2Cl)nc2ccccc21 | n
O=S1(=O)C=C(Sc2nc3ccccc3s2)c2ccccc21 | 88
SMILES | RORa inhibitor
CCCCOC(=O)c1[nH]c2c(c1C)C(=O)CC(c1cc(OC)c(OC)c(OC)c1)C2 (stereo not given) | 64
O=C(O)c1ccccc1C(=O)Nc1ccccn1 | n
COc1ccc2nc(NC(=O)CSc3nnc(-c4ccoc4C)n3C)sc2c1 | n
COc1ccc(S(=O)(=O)N(C)CC(=O)N2CCC(C)CC2)cc1Cl | n
Cc1cccc(N2CC(C(=O)Nc3ccc4c(c3)OCO4)CC2=O)c1C (stereo not given) | n
O=c1c2ccccc2nc2c3ccccc3ncn12 | n
COc1ccc2nc(N3CCCCC3)c(C#N)cc2c1 | n
Cc1ccc(-c2nnc(Nc3ccccc3)o2)cc1 | 61
CCc1cc(C=NC2CCCCC2)c(O)s1 | n
O=C1c2ccccc2-c2c1cccc2C(=O)N(CCO)CCO | n
Cc1ccc(-c2cc3c(nn2)-c2ccccc2C3=O)cc1 | 83
CC1CC1C(=O)OCc1cc(=O)n2cc(Br)ccc2n1 (stereo not given) | n
CC1(C)CC(=O)C2=C(C1)Oc1nc3ccccc3cc1C2C(C#N)C#N (stereo not given) | 72
Brc1cccc(-c2nnc(-c3ccccc3)o2)c1 | n
Cc1nc2c3ccccc3n(CC#N)c(=O)n2n1 | n
Cc1ccc(-c2csc3ncnc(Sc4nnc(CN5CCCCCC5=O)o4)c23)cc1 | 57
COc1ccc(S(=O)(=O)N(CC(=O)Nc2cc(C)on2)Cc2ccccc2)cc1 | n
CCC1CCCCN1CCCNC(=O)COc1cc(=O)n(C)c2ccccc12 (stereo not given) | n
COc1cccc(C2=NC(C)(C)NC(c3ccccc3O)C2)c1 (stereo not given) | n
COc1ccccc1CNC(=O)C(C)NS(=O)(=O)c1ccc(C)cc1 (stereo not given) | n
O=c1nc(-c2ccccc2)c2cc(Cl)ccc2[nH]1 | n
O=C(CN1CC(=O)Oc2ccccc21)OCC(=O)c1ccccc1 | n
Clc1ccc(-n2ncc3c(N4CCCCCC4)ncnc32)cc1 | 68
CCc1c(C)nc2ncnn2c1NCCc1ccc(OC)cc1 | 75
CC1CCCCN1C(=O)c1cc(-c2ccc(Cl)c(Cl)c2)on1 (stereo not given) | n
SMILES | RORa inhibitor
COc1ccc2cc3c(N)c(C(=O)N4CCCC4)sc3nc2c1 | n
c1ccc(-c2nnc(SCc3cn4ccsc4n3)o2)cc1 | n
CCOc1ccc(S(=O)(=O)n2cnc3cc(C)c(C)cc32)cc1 | 66
C=CCN(CC=C)S(=O)(=O)c1ccc2nc(NC(=O)C(C)C)sc2c1 | n
CCn1c(SCC(=O)Nc2ccc3c(c2)OCCO3)nnc1-c1ccccn1 | n
CCCCCCSc1nsc(NC(C)=O)n1 | n
Cc1cc(C)n(Cc2ccc(C(=O)NCCC3=CCCCC3)o2)n1 | n
Cc1ccc(S(=O)(=O)N2CCN(C(=O)CSc3nc4ccccc4c(=O)[nH]3)CC2)cc1 | n
Cn1c(-c2ccccc2)cc2c3no[n+]([O-])c3ccc21 | 66
Cc1ccc(C)n1-c1ccc(N2CCOCC2)nc1 | n
O=S1(=O)C=C(Sc2nnc(-c3ccccc3)o2)c2ccccc21 | 80
COc1ccccc1-c1cc(C(F)(F)F)nc(S(=O)(=O)CCCC(=O)NC(C)C)n1 | 57
Cc1cnc(NC(=O)COc2ccccc2Cl)s1 | 74
